# Published values collected from several papers.
# TRPC3: Short transient receptor potential channel 3 (TRPC3, Homo sapiens, UniProt Q13507)
SMILES,target,test,test system,setting,quantity,value
CCNC(=O)c1cnn(-c2ccc(-n3ccc(Cl)c(Cl)c3=O)cc2)c1C(F)(F)F,TRPC3,"ion current, inhibitor, patch clamp",HEK293,10 µM,inhibition,95.7%
C=CC(=O)N1CCC(COCC(=O)N2CCN(c3nc(-c4cnc(N)nc4C(F)F)nc(N4CCOC[C@@H]4C)n3)CC2)CC1,"Serine/threonine-protein kinase WNK4 (WNK4, Homo sapiens, UniProt Q96J92)","binding, competition with immobilised ligand",,1 µM,remaining binding,46%
COc1ccc(CNC(=O)c2cc3c(cc2[N+](=O)[O-])OCO3)cc1,"Myeloperoxidase (MPO, Homo sapiens, UniProt P05164)","enzyme activity, inhibitor",,5 µM,inhibition,> 50%
C=CC(=O)Nc1ccccc1C(=O)Nc1ccc(C#Cc2ccc(OC)cc2)nn1,"Fibroblast growth factor receptor 1 (FGFR1, Homo sapiens, UniProt P11362)","enzyme activity, inhibitor, radiometric",,1 µM,inhibition,3%
CCNC(=O)c1cn(-c2ccc(-n3ccc(Cl)c(Cl)c3=O)cc2)nc1C(F)(F)F,TRPC3,"ion current, inhibitor, patch clamp",HEK293,10 µM,inhibition,> 90%
CNc1ncc2c(/C=C/C(=O)N3CCC(OC)CC3)nn(Cc3cccc(C(F)(F)F)c3)c2n1,"Tyrosine-protein kinase Fgr (FGR, Homo sapiens, UniProt P09769)","enzyme activity, inhibitor, radiometric",,1 µM,remaining activity,90%
C=CC(=O)N1C[C@@H](n2nc(C#Cc3c(F)cc4c(ncn4C4CC4)c3F)c(C(N)=O)c2NC)C[C@@H]1COC,"Serine/threonine-protein kinase 10 (STK10, Homo sapiens, UniProt O94804)","enzyme activity, inhibitor, mobility shift",,1 µM,inhibition,64.6%
COc1cc(-c2cncc3c2CN(C)Cc2cc(N4CCNCC4)ccc2-3)cc(OC)c1OC,"Interferon-induced, double-stranded RNA-activated protein kinase (EIF2AK2, Homo sapiens, UniProt P19525)","enzyme activity, inhibitor",,1 µM,remaining activity,102%
CCOC(=O)c1cnn(-c2ccc(NC(=O)C(Cl)=C(Cl)Cl)cc2)c1C(F)(F)F,TRPC3,"ion current, inhibitor, patch clamp",HEK293,10 µM,inhibition,88.6%
Cc1cc([C@@H](C)Nc2ccccc2C(=O)O)c2nc(N3CCC(F)(F)CC3)c(C#N)c(=O)n2c1,"MAP kinase-interacting serine/threonine-protein kinase 2 (MKNK2, Homo sapiens, UniProt Q9HBH9)","binding, competition with immobilised ligand",,10 µM,remaining binding,100%
